From ChEMBL document CHEMBL1629494, “New amino acid esters of salicylanilides active against MDR-TB and other microbes” (Eur J Med Chem, 2010)
Converted amounts (≈) assume the structure as drawn.

Tests used:
Type in all cases: functional
Mycobacterium kansasii [1] = test: Antimycobacterial activity against Mycobacterium kansasii 6509/96 after 14 days by micromethod; conditions: 6509/96, 336 h
Outline: (§1)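 Micromethod in Sula semisynthetic medium, with compounds added as DMSO solutions at 1000, 500, 250, 125, 62, 32, 16, 8, 4, 2, 1, 0.5, 0.25. Inoculum dilutions: H37Rv 10^-3; M. avium 330/88 10^-5; M. kansasii 235/80 10^-4; M. kansasii 6509/96 10^-5. Incubated at 37 °C, read at 14 and 21 days, and at 7 days for M. kansasii. MIC was the lowest concentration inhibiting growth.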

Pichia kudriavzevii [2] = test: Antifungal activity against Candida krusei E28 after 48 hrs by broth microdilution method; conditions: E28, 48 h
Mycobacterium kansasii [3] = test: Antimycobacterial activity against Mycobacterium kansasii 235/80 after 14 days by micromethod; conditions: 235/80, 336 h; outline: as §1
[4] = tested on: Mycobacterium tuberculosis; test: Antimycobacterial activity against drug-sensitive Mycobacterium tuberculosis
Staphylococcus aureus [5] = test: Antibacterial activity against Staphylococcus aureus CCM 4516/08 after 48 hrs by broth microdilution method; conditions: CCM 4516/08, 48 h
Outline: (§2)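 Broth microdilution following […], with twofold compound dilutions in Mueller-Hinton bouillon. Incubated 24 and 48 h at 35 °C in the dark in a humid atmosphere. MIC (IC80) was taken as ≥80% growth reduction versus control, read visually and photometrically.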

Nakaseomyces glabratus [6] = test: Antifungal activity against Candida glabrata 20/I after 48 hrs by broth microdilution method
Pichia kudriavzevii [7] = test: Antifungal activity against Candida krusei E28 after 24 hrs by broth microdilution method; conditions: E28, 24 h
Klebsiella pneumoniae [8] = test: Antibacterial activity against Klebsiella pneumoniae D11750/08 after 24 hrs by broth microdilution method; conditions: D11750/08, 24 h; outline: as §2
Mycobacterium kansasii [9] = test: Antimycobacterial activity against Mycobacterium kansasii 6509/96 after 7 days by micromethod; conditions: 6509/96, 168 h; outline: as §1
Mycobacterium avium [10] = test: Antimycobacterial activity against Mycobacterium avium
[11] = tested on: Trichophyton mentagrophytes; test: Antifungal activity against Trichophyton mentagrophytes after 24 hrs by broth microdilution method
[12] = tested on: Staphylococcus epidermidis; test: Antibacterial activity against Staphylococcus epidermidis H6966/08 after 24 hrs by broth microdilution method; conditions: H6966/08, 24 h; outline: as §2
Aspergillus fumigatus [13] = test: Antifungal activity against Aspergillus fumigatus 231 after 24 hrs by broth microdilution method; conditions: Aspergillus fumigatus, 231, 24 h
Candida albicans [14] = test: Antifungal activity against Candida albicans ATCC 44859 after 24 hrs by broth microdilution method; conditions: ATCC 44859, 24 h
Mycobacterium kansasii [15] = test: Antimycobacterial activity against Mycobacterium kansasii 6509/96 after 21 days by micromethod; conditions: 6509/96, 504 h; outline: as §1
Mycobacterium avium [16] = test: Antimycobacterial activity against multidrug-resistant Mycobacterium avium 330/88 after 14 days by micromethod; conditions: 330/88, 336 h; outline: as §1
Nakaseomyces glabratus [17] = test: Antifungal activity against Candida glabrata 20/I after 24 hrs by broth microdilution method
Staphylococcus aureus [18] = test: Antibacterial activity against Staphylococcus aureus CCM 4516/08 after 24 hrs by broth microdilution method; conditions: CCM 4516/08, 24 h; outline: as §2
Staphylococcus aureus [19] = test: Antibacterial activity against methicillin-resistant Staphylococcus aureus H5996/08 after 24 hrs by broth microdilution method; conditions: H5996/08, 24 h; outline: as §2
Escherichia coli [20] = test: Antibacterial activity against Escherichia coli CCM 4517 after 24 hrs by broth microdilution method; conditions: CCM 4517, 24 h; outline: as §2
Escherichia coli [21] = test: Antibacterial activity against Escherichia coli CCM 4517 after 48 hrs by broth microdilution method; conditions: CCM 4517, 48 h; outline: as §2
Candida tropicalis [22] = test: Antifungal activity against Candida tropicalis 156 after 24 hrs by broth microdilution method; conditions: Candida tropicalis, 156, 24 h
Enterococcus sp. [23] = test: Antibacterial activity against Enterococcus sp. J14365/08 after 48 hrs by broth microdilution method; conditions: J14365/08, 48 h; outline: as §2
[24] = tested on: Mycobacterium tuberculosis; test: Antimycobacterial activity against Mycobacterium tuberculosis H37Rv 331/88 after 21 days by micromethod; conditions: H37Rv 331/88, 504 h; outline: as §1
Candida tropicalis [25] = test: Antifungal activity against Candida tropicalis 156 after 48 hrs by broth microdilution method; conditions: Candida tropicalis, 156, 48 h
Trichosporon beigelii [26] = test: Antifungal activity against Trichosporon beigelii 1188 after 24 hrs by broth microdilution method; conditions: Trichosporon beigelii, 1188, 24 h
Mycobacterium kansasii [27] = test: Antimycobacterial activity against Mycobacterium kansasii
Mycobacterium avium [28] = test: Antimycobacterial activity against multidrug-resistant Mycobacterium avium 330/88 after 21 days by micromethod; conditions: 330/88, 504 h; outline: as §1
Enterococcus sp. [29] = test: Antibacterial activity against Enterococcus sp. J14365/08 after 24 hrs by broth microdilution method; conditions: J14365/08, 24 h; outline: as §2
Staphylococcus aureus [30] = test: Antibacterial activity against methicillin-resistant Staphylococcus aureus H5996/08 after 48 hrs by broth microdilution method; conditions: H5996/08, 48 h; outline: as §2
Aspergillus fumigatus [31] = test: Antifungal activity against Aspergillus fumigatus 231 after 48 hrs by broth microdilution method; conditions: Aspergillus fumigatus, 231, 48 h
Candida albicans [32] = test: Antifungal activity against Candida albicans ATCC 44859 after 48 hrs by broth microdilution method; conditions: ATCC 44859, 48 h
[33] = tested on: Staphylococcus epidermidis; test: Antibacterial activity against Staphylococcus epidermidis H6966/08 after 48 hrs by broth microdilution method; conditions: H6966/08, 48 h; outline: as §2
Trichosporon beigelii [34] = test: Antifungal activity against Trichosporon beigelii 1188 after 48 hrs by broth microdilution method; conditions: Trichosporon beigelii, 1188, 48 h
Mycobacterium kansasii [35] = test: Antimycobacterial activity against Mycobacterium kansasii 235/80 after 7 days by micromethod; conditions: 235/80, 168 h; outline: as §1
[36] = tested on: Trichophyton mentagrophytes; test: Antifungal activity against Trichophyton mentagrophytes after 48 hrs by broth microdilution method
[37] = tested on: Mycobacterium tuberculosis; test: Antimycobacterial activity against Mycobacterium tuberculosis H37Rv 331/88 after 14 days by micromethod; conditions: H37Rv 331/88, 336 h; outline: as §1
Lichtheimia corymbifera [38] = test: Antifungal activity against Absidia corymbifera 272 after 48 hrs by broth microdilution method; conditions: Lichtheimia corymbifera, 272, 48 h
Lichtheimia corymbifera [39] = test: Antifungal activity against Absidia corymbifera 272 after 24 hrs by broth microdilution method; conditions: Lichtheimia corymbifera, 272, 24 h
Klebsiella pneumoniae [40] = test: Antibacterial activity against Klebsiella pneumoniae D11750/08 after 48 hrs by broth microdilution method; conditions: D11750/08, 48 h; outline: as §2
Mycobacterium kansasii [41] = test: Antimycobacterial activity against Mycobacterium kansasii 235/80 after 21 days by micromethod; conditions: 235/80, 504 h; outline: as §1

Compound `CC(=O)N[C@@H](Cc1ccccc1)C(=O)Oc1cc(Cl)ccc1C(=O)Nc1ccc(Cl)c(Cl)c1` has an MIC (Mycobacterium kansasii [1]) of 2 µM (≈ 1.01 µg/mL), an MIC (Pichia kudriavzevii [2]) greater than 125 µM and an MIC (Mycobacterium kansasii [3]) of 4 µM (≈ 2.02 µg/mL). For the same compound, the MIC [4] was 1 µM (≈ 0.506 µg/mL), the MIC (Staphylococcus aureus [5]) was greater than 125 µM and the MIC (Nakaseomyces glabratus [6]) was greater than 125 µM. For the same compound, the MIC (Pichia kudriavzevii [7]) was greater than 125 µM, the MIC (Klebsiella pneumoniae [8]) was greater than 125 µM and the MIC (Mycobacterium kansasii [9]) was 1 µM (≈ 0.506 µg/mL). For the same compound, the MIC (Mycobacterium avium [10]) was 1 µM (≈ 0.506 µg/mL), the MIC [11] was 62.5 µM (≈ 31.6 µg/mL) and the MIC [12] was 125 µM (≈ 63.2 µg/mL). For the same compound, the MIC (Aspergillus fumigatus [13]) was 125 µM (≈ 63.2 µg/mL), the MIC (Candida albicans [14]) was 125 µM (≈ 63.2 µg/mL) and the MIC (Mycobacterium kansasii [15]) was 4 µM (≈ 2.02 µg/mL). The MIC (Mycobacterium avium [16]) was 8 µM (≈ 4.05 µg/mL), the MIC (Nakaseomyces glabratus [17]) was greater than 125 µM and the MIC (Staphylococcus aureus [18]) was 125 µM (≈ 63.2 µg/mL). It also gave an MIC (Staphylococcus aureus [19]) of 125 µM (≈ 63.2 µg/mL), an MIC (Escherichia coli [20]) of 125 µM (≈ 63.2 µg/mL) and an MIC (Escherichia coli [21]) greater than 125 µM. It also gave an MIC (Candida tropicalis [22]) of 125 µM (≈ 63.2 µg/mL), an MIC (Enterococcus sp. [23]) greater than 125 µM and an MIC [24] of 2 µM (≈ 1.01 µg/mL). It also gave an MIC (Candida tropicalis [25]) greater than 125 µM, an MIC (Trichosporon beigelii [26]) of 125 µM (≈ 63.2 µg/mL) and an MIC (Mycobacterium kansasii [27]) of 1 µM (≈ 0.506 µg/mL). For the same compound, the MIC (Mycobacterium avium [28]) was 16 µM (≈ 8.09 µg/mL), the MIC (Enterococcus sp. [29]) was 125 µM (≈ 63.2 µg/mL) and the MIC (Staphylococcus aureus [30]) was greater than 125 µM. The MIC (Aspergillus fumigatus [31]) was greater than 125 µM, the MIC (Candida albicans [32]) was greater than 125 µM and the MIC [33] was greater than 125 µM. For the same compound, the MIC (Trichosporon beigelii [34]) was greater than 125 µM, the MIC (Mycobacterium kansasii [35]) was 4 µM (≈ 2.02 µg/mL) and the MIC [36] was greater than 125 µM. It also gave an MIC [37] of 2 µM (≈ 1.01 µg/mL), an MIC (Lichtheimia corymbifera [38]) greater than 125 µM and an MIC (Lichtheimia corymbifera [39]) of 125 µM (≈ 63.2 µg/mL). It also gave an MIC (Klebsiella pneumoniae [40]) greater than 125 µM and an MIC (Mycobacterium kansasii [41]) of 4 µM (≈ 2.02 µg/mL).

`CC(=O)N[C@@H](Cc1ccccc1)C(=O)Oc1cc(Cl)ccc1C(=O)Nc1ccc(C(F)(F)F)cc1` was tested, and the MIC (Mycobacterium kansasii [1]) was 8 µM (≈ 4.04 µg/mL), the MIC (Pichia kudriavzevii [2]) was greater than 125 µM and the MIC (Mycobacterium kansasii [3]) was 4 µM (≈ 2.02 µg/mL). It also gave an MIC [4] of 1 µM (≈ 0.505 µg/mL), an MIC (Staphylococcus aureus [5]) greater than 125 µM and an MIC (Nakaseomyces glabratus [6]) greater than 125 µM. It also gave an MIC (Pichia kudriavzevii [7]) of 62.5 µM (≈ 31.6 µg/mL), an MIC (Klebsiella pneumoniae [8]) greater than 125 µM and an MIC (Mycobacterium kansasii [9]) of 4 µM (≈ 2.02 µg/mL). The MIC (Mycobacterium avium [10]) was 1 µM (≈ 0.505 µg/mL), the MIC [11] was 125 µM (≈ 63.1 µg/mL) and the MIC [12] was 125 µM (≈ 63.1 µg/mL). The MIC (Aspergillus fumigatus [13]) was 62.5 µM (≈ 31.6 µg/mL), the MIC (Candida albicans [14]) was greater than 125 µM and the MIC (Mycobacterium kansasii [15]) was 8 µM (≈ 4.04 µg/mL). It also gave an MIC (Mycobacterium avium [16]) of 16 µM (≈ 8.08 µg/mL), an MIC (Nakaseomyces glabratus [17]) greater than 125 µM and an MIC (Staphylococcus aureus [18]) of 125 µM (≈ 63.1 µg/mL). It also gave an MIC (Staphylococcus aureus [19]) of 125 µM (≈ 63.1 µg/mL), an MIC (Escherichia coli [20]) greater than 125 µM and an MIC (Escherichia coli [21]) greater than 125 µM. The MIC (Candida tropicalis [22]) was greater than 125 µM, the MIC (Enterococcus sp. [23]) was greater than 125 µM and the MIC [24] was 16 µM (≈ 8.08 µg/mL). For the same compound, the MIC (Candida tropicalis [25]) was greater than 125 µM, the MIC (Trichosporon beigelii [26]) was 125 µM (≈ 63.1 µg/mL) and the MIC (Mycobacterium kansasii [27]) was 1 µM (≈ 0.505 µg/mL). For the same compound, the MIC (Mycobacterium avium [28]) was 32 µM (≈ 16.2 µg/mL), the MIC (Enterococcus sp. [29]) was 125 µM (≈ 63.1 µg/mL) and the MIC (Staphylococcus aureus [30]) was greater than 125 µM. The MIC (Aspergillus fumigatus [31]) was greater than 125 µM, the MIC (Candida albicans [32]) was greater than 125 µM and the MIC [33] was greater than 125 µM. It also gave an MIC (Trichosporon beigelii [34]) greater than 125 µM, an MIC (Mycobacterium kansasii [35]) of 4 µM (≈ 2.02 µg/mL) and an MIC [36] greater than 125 µM. For the same compound, the MIC [37] was 8 µM (≈ 4.04 µg/mL), the MIC (Lichtheimia corymbifera [38]) was greater than 125 µM and the MIC (Lichtheimia corymbifera [39]) was 62.5 µM (≈ 31.6 µg/mL). It also gave an MIC (Klebsiella pneumoniae [40]) greater than 125 µM and an MIC (Mycobacterium kansasii [41]) of 4 µM (≈ 2.02 µg/mL).
